In article PMC6583925 (Journal of medicinal chemistry, 2019):

Key:
serine hydrolases = test: selectivity by gel-based ABPP with FP-Rh in mouse brain proteome; type: biochemical; conditions: FP-Rh probe
How it was run: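 Mouse brain homogenised in DPBS and cleared at 1,400 × g. Membranes pelleted at 16,000 × g (45 min, 4 °C) and resuspended in DPBS; used at 1 mg/mL. Test compound pretreatment: (thio)ureas 20 min at room temperature, NHH-carbamates 45 min at 37 °C. FP-Rh labelling (1 μM final) 45 min at 37 °C. Readout: 10% SDS-PAGE, in-gel fluorescence, band intensities quantified.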

[1] = test system: lymphocytic choriomeningitis virus (LCMV) clone 13; conditions: mice; cited from earlier work
[2] = test system: brain lyso-PS/PI and C20:4 PS content; conditions: mice; cited from earlier work
THP1 cells = test: cell viability assay; type: cell-based, human; conditions: 72 h, CellTiter-Glo
How it was run: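 THP-1 cells maintained in RPMI 1640 with 10% heat-inactivated FBS and 0.05 mM 2-mercaptoethanol at 2×105 to 1×10^6 cells/ml. Seeded at 3,000 cells per well; test compound added after 24 h at final 0.1 to 10 μM. After 72 h incubation, viability was read by CellTiter-Glo luminescence and normalized to vehicle-treated controls.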

THP-1 macrophages = test: cytokine measurements in M1-polarized THP-1 macrophages; type: cell-based, human; conditions: M1 stage THP-1 macrophages; DO264 0.1, 0.5, 1 μM, DO271 1 μM; 6 and 24 h
[3] = test system: broader panel of cell lines; test: cell viability assay; type: cell-based; conditions: all cell lines, 72 h
[4] = 30 mg/kg, cited from earlier work
[5] = mice, four weeks of inhibitor treatment; cited from earlier work
ABHD12 = molecular target: T1, ABHD12 (Homo sapiens, UniProt Q8N2K0); conditions: cited from earlier work
T1 sequence (Q8N2K0 1-398): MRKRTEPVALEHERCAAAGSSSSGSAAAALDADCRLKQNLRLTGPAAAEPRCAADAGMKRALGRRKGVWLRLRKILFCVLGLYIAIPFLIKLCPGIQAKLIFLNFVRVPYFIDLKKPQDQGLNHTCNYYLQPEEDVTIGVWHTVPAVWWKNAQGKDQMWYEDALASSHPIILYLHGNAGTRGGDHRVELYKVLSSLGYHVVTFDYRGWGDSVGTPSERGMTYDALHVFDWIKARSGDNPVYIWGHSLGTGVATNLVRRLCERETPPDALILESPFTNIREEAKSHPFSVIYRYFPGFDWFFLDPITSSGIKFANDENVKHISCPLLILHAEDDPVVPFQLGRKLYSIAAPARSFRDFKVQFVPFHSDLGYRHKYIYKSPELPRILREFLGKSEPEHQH

Compound: FC(F)(F)Oc1ccc(Oc2ccnc(N3CCC(NC(=S)Nc4cccnc4)CC3)c2Cl)c(Cl)c1 [DO264]
- selectivity / off-targets among serine hydrolases (serine hydrolases): excellent selectivity over other serine hydrolases
- immunological responses to LCMV clone 13 infection [1]: heightened immunological responses
- brain lyso-PS/PI and C20:4 PS content [2]: substantial elevations
- concentration that impaired the viability of THP1 cells (THP1 cells): ≥ 5 µM
- CCL3 level (THP-1 macrophages): elevated
- CCL4 level (THP-1 macrophages): elevated
- IL-1β level (THP-1 macrophages): concentration-dependent increases
- TNF-α level (THP-1 macrophages): concentration-dependent increases
- cytotoxicity at 1 μM [3]: without displaying cytotoxicity
- toxicity in mice ([4]; treatment for several weeks): without overt signs of toxicity
- total exposure levels in the periphery and brain ([4]; mice, p.o. or i.p. dosing): 3 to 9 µM
- auditory defects [5]: did not exhibit the auditory defects observed in ABHD12–/– mice
- concentration giving full engagement of ABHD12 (ABHD12): 1 µM
